The source of these data is ChEMBL document CHEMBL1152649, “Synthesis, cytotoxicity and human telomerase inhibition activities of a series of 1,2-heteroannelated anthraquinones and anthra[1,2-d]imidazole-6,11-dione homologues” (2009).

For one experiment, the system named is COLO 205. In words: Antiproliferative activity against human COLO205 cells assessed as cell growth at 10 uM. It counts as functional. To be noted: read-out: Activity. Put shortly: (§1)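 NCI 60 cell line panel, single-dose screen (10^-5 M) run by the developmental therapeutics program protocol. Results are given as growth percent of treated cells relative to untreated control cells for each line.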

The next experiment has as its system KM12. In words: Antiproliferative activity against human KM12 cells assessed as cell growth at 10 uM. To be noted: read-out: Activity. In kind it is functional. The essentials:
as §1

The subject of another experiment is OVCAR-5. The experiment in a line: Antiproliferative activity against human OVCAR5 cells assessed as cell growth at 10 uM. It counts as functional. To be noted: read-out: Activity. Put shortly:
as §1

The next experiment deals with SN12C. The experiment in a line: Antiproliferative activity against human SN12C cells assessed as cell growth at 10 uM. It counts as functional. To be noted: read-out: Activity. The essentials:
as §1

In another experiment the test system is NCI-H226. The experiment in a line: Antiproliferative activity against human NCI-H226 cells assessed as cell growth at 10 uM. It counts as functional. To be noted: read-out: Activity. Put shortly: as §1
Experiment [1] concerns the target Telomerase reverse transcriptase (Homo sapiens) (UniProt O14746). The experiment in a line: Inhibition of telomerase in human H1299 cells up to 100 uM by TRAP assay. It counts as cell-based. Put shortly:
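PCR-based telomeric repeat amplification protocol (TRAP). The telomerase source was total lysate of H1299 lung cancer cells, with protein measured against BSA standards. Controls were extract without inhibitor and RNase A-treated extract.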

The subject of the next experiment is HOP-62. The experiment in a line: Antiproliferative activity against human HOP62 cells assessed as cell growth at 10 uM. In kind it is functional. To be noted: read-out: Activity. Put shortly: as §1
In the next experiment the test system is SK-MEL-2. The experiment in a line: Antiproliferative activity against human SK-MEL-2 cells assessed as cell growth at 10 uM. To be noted: read-out: Activity. In kind it is functional. The essentials: as §1
The next experiment relates to K562. The experiment in a line: Antiproliferative activity against human K562 cells assessed as cell growth at 10 uM. In kind it is functional. To be noted: read-out: Activity. Put shortly:
as §1

The subject of a further experiment is SNB-19. The experiment in a line: Antiproliferative activity against human SNB19 cells assessed as cell growth at 10 uM. It counts as functional. To be noted: read-out: Activity. Put shortly:
as §1

Experiment [2] in a line: Antiproliferative activity against human RPMI8266 cells assessed as cell growth at 10 uM. In kind it is functional. To be noted: read-out: Activity. The essentials: as §1
Experiment [3] can be described thus: Cytotoxicity against human H1299 cells at 1 uM after 48 hrs by MTT assay. In kind it is functional. To be noted: NCI-H1299, 48 h. Put shortly:
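H1299 non-small cell lung cancer cells were grown in RPMI 1640 with 10% FBS, penicillin and streptomycin at 37 °C under 5% CO2. About 2 × 10³ cells per well were seeded and left 24 h. Compounds were dissolved fresh in DMSO, diluted into complete medium and applied for 48 h. MTT was then added for 4 h at 37 °C, followed by lysis buffer (20% SDS, 50% DMF) for 16 h, and absorbance was read at 550 nm.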
Background: Tetrazolium dyes change colour on reduction, which living cells bring about.

The target of experiment [4] is Telomerase reverse transcriptase (Homo sapiens) (UniProt O14746). The experiment in a line: Inhibition of TERT in human H1299 cells assessed as residual transcriptional activity at 1 uM after 24 hrs by SEAP reporter gene assay; values are per cent of control. A general note: Reporter assays use an easily measured gene product as a stand-in for the process of interest.

For the next experiment, the system named is SF-539. In words: Antiproliferative activity against human SF539 cells assessed as cell growth at 10 uM. To be noted: read-out: Activity. In kind it is functional. The essentials:
as §1

A further experiment has as its system DU-145. In words: Antiproliferative activity against human DU145 cells assessed as cell growth at 10 uM. In kind it is functional. To be noted: read-out: Activity. The essentials:
as §1

Another experiment relates to UACC-257. In words: Antiproliferative activity against human UACC257 cells assessed as cell growth at 10 uM. In kind it is functional. To be noted: read-out: Activity. The essentials: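 NCI 60 cell line panel, single dose (10^-5 M), run per the Developmental Therapeutics Program protocol (one dose mean graph). Each result is the growth percentage of treated cells relative to untreated control cells.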

Calls of active or inactive are those of the source. The calls are words filed in the database; no cut-off is given here.

Chain of Telomerase reverse transcriptase (Homo sapiens) (O14746 whole entry): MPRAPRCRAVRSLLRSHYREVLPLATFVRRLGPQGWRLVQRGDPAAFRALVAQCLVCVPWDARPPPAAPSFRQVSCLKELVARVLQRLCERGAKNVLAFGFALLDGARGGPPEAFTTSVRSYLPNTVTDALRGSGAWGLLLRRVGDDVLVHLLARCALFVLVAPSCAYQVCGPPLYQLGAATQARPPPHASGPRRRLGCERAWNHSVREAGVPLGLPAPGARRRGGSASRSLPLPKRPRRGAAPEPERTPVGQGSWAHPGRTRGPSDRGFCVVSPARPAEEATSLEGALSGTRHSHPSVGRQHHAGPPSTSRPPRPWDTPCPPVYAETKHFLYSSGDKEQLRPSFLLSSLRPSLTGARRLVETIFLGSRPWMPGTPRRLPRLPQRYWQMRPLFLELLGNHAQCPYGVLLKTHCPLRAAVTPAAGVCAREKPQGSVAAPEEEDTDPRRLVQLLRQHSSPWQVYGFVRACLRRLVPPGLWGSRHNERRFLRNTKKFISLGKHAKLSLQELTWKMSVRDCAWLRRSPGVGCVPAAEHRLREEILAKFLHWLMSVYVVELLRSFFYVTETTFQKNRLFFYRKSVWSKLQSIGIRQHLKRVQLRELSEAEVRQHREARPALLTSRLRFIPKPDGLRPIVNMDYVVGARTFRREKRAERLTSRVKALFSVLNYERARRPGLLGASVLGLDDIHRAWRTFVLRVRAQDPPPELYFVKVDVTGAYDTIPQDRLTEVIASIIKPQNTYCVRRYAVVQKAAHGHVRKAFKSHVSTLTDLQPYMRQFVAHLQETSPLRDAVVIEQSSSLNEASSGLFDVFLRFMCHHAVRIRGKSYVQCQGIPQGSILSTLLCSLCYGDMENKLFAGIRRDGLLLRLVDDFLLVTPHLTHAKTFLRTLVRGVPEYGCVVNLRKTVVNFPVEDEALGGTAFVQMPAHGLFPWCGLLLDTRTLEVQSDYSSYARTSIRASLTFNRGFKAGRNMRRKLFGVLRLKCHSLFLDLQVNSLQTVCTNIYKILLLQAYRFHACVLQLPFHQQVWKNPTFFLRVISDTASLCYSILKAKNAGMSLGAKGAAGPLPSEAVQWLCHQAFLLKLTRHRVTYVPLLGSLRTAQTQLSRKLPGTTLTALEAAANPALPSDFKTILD

The term viability denotes a per cent measure of how many cells are alive, often set against a control. Higher therefore signals better survival. Usually residual activity stands for the activity still measured, relative to the control. For `COc1cc(-c2nc3ccc4c(c3[nH]2)C(=O)c2ccccc2C4=O)ccc1O`, the growth at 10 µM in the experiment on COLO 205 came out at 101%; with KM12 it was 113%; with OVCAR-5 it was 97.1%; with SN12C, 102%; in the experiment with NCI-H226, 100%; in the experiment on HOP-62, 116%. The growth at 10 µM amounted to 82.2% with SK-MEL-2; 95.5% in the experiment with K562; 97.4% in the experiment on SNB-19; 81% in experiment [2]; 102% in the experiment on SF-539; 88.1% with DU-145. For the same compound, the inhibition entry in experiment [1] is “inactive”. In addition, in [3], the viability at 1 µM turned out to be 71%. In addition, the residual activity in [4] came out at 85%.
For the compound `O=C1c2ccccc2C(=O)c2c1ccc1nc(-c3ccccc3)[nH]c21`, the growth at 10 µM with COLO 205 worked out at 92%; in the experiment on KM12, 75.5%; with OVCAR-5, 109%; with SN12C it was 87.5%; in the experiment on NCI-H226, 80.5%; in the experiment with HOP-62, 109%. The growth at 10 µM stood at 62.6% with SK-MEL-2; 76% in the experiment on K562; 102% in the experiment on SNB-19; 61.1% in experiment [2]; 96.2% in the experiment with SF-539; 84.3% in the experiment with DU-145. For the same compound, in experiment [1], the inhibition entry was “inactive”. Besides, in experiment [3], the viability at 1 µM was 79%. Further, the residual activity in experiment [4] turned out to be 81%.
For the compound `O=C1c2ccccc2C(=O)c2c1ccc1nc(-c3ccc(Br)cc3)[nH]c21`, the growth at 10 µM came to 110% in the experiment on COLO 205; 102% in the experiment on KM12; 93.2% with OVCAR-5; 112% in the experiment with SN12C; 103% with NCI-H226; 104% with HOP-62. Besides, the growth at 10 µM turned out to be 72.2% with SK-MEL-2; 109% with K562; 101% in the experiment with SNB-19; 95.2% in [2]; 103% in the experiment with SF-539; 113% with DU-145. In addition, the inhibition entry in [1] is “inactive”. The viability at 1 µM in experiment [3] turned out to be 96%. Further, the residual activity in experiment [4] was determined as 89%.
For the compound `Cc1ccc(-c2nc3ccc4c(c3[nH]2)C(=O)c2ccccc2C4=O)cc1`, the growth at 10 µM with COLO 205 was found to be 108%; in the experiment on KM12, 106%; in the experiment with OVCAR-5, 106%; in the experiment with SN12C it was 103%; in the experiment with NCI-H226, 101%; with HOP-62 it was 110%. The growth at 10 µM is 79.6% with SK-MEL-2; 102% in the experiment on K562; 97.8% in the experiment on SNB-19; 91.5% in experiment [2]; 91.7% in the experiment on SF-539; 98.8% in the experiment with DU-145. Moreover, the inhibition entry in experiment [1] is “inactive”. In experiment [3], this compound came in with a viability at 1 µM of 75%. Moreover, the residual activity in [4] turned out to be 86%.
Regarding `N#Cc1ccc(-c2nc3ccc4c(c3[nH]2)C(=O)c2ccccc2C4=O)cc1`, the growth at 10 µM in the experiment on COLO 205 was found to be 113%; in the experiment with KM12, 98.6%; with OVCAR-5, 98.1%; in the experiment with SN12C, 105%; in the experiment with NCI-H226, 103%; with SK-MEL-2, 22.5%. Besides, the growth at 10 µM with K562 was 54.9%; in the experiment with SNB-19, 97.8%; in experiment [2] it was 114%; in the experiment on UACC-257, 105%; in the experiment on SF-539 it was 104%; in the experiment with DU-145, 97.7%. Also, the inhibition entry in experiment [1] was “inactive”. This compound also gave a viability at 1 µM in experiment [3] of 80%. Also, the residual activity in experiment [4] came out at 91%.
In the case of `CC1(C)Nc2ccc3c(c2N1)C(=O)c1ccccc1C3=O`, the growth at 10 µM in the experiment with COLO 205 came to 90.6%; with KM12, 51.5%; in the experiment with OVCAR-5 it was 96.5%; in the experiment with SN12C, 92%; in the experiment with NCI-H226, 89.7%; in the experiment with SK-MEL-2, 8.04%. Besides, the growth at 10 µM in the experiment on K562 was found to be 101%; in the experiment with SNB-19, 94.3%; in [2], 99.9%; in the experiment with UACC-257, 118%; in the experiment with SF-539, 93.6%; in the experiment with DU-145, 76%. Also, the inhibition result in experiment [1] was “inactive”. In addition, the viability at 1 µM in experiment [3] came out at 98%. For the same compound, the residual activity in experiment [4] turned out to be 96%.
